# UHRF1 MBD2 ctr: UHRF1 methylated DNA binding inhibitors, primary screen, counter-screen for MBD2 inhibitor project, biochemical, TR-FRET, human UHRF1, single concentration | E3 ubiquitin-protein ligase UHRF1 (Homo sapiens), Q96T88 | UHRF1 binding to methylated oligo | inhibition, % at 4.4 µM | AID 687016, 2013 | 370,000 tested, 0.75% active;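 also: UHRF1 SRA domain binding a hemimethylated CpG hairpin DNA probe; 0% = median of test compound wells and 100% = reference inhibitor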
# TDP2 absorb: human TDP2 enzyme inhibitors, primary screen, biochemical, epi absorbance, recombinant enzyme; Tyrosyl-DNA phosphodiesterase 2 (Homo sapiens), O95551; T5PNP hydrolysis, p-nitrophenol absorbance 415 nm; inhibition, % at 12.8 µM; 370,000 tested, 0.34% active; AID 720702, 2013;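 active = inhibition above the mean of all tested compounds plus 3 SD, set per campaign, cut at about 25% in these data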;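 also: 0% = DMSO with enzyme and 100% = buffer with substrate but no TDP2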
#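 System – recombinant human TDP2 · Amount – 120 nM TDP2 per well · Buffer or medium – Mg2+-containing Tris-HCl buffer, pH 7.5 · Reagent – T5PNP substrate, 5 mM · Dosing – 12.8 µM single point, 1% DMSO · Incubation – 2 h at 37 °C · Measured by – epi absorbance · Read-out basis – percent inhibition · Benchmarks – high control without enzyme, low control DMSO plus TDP2 · Repeats – singlicate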
# LEDGF integ inh: blockers of LEDGF/p75-dependent integrase strand transfer – biochemical, TR-FRET, high throughput, primary screen; TR-FRET IN-LEDGF/p75 DNA integration, Eu/Cy5; inhibition, % at 3.7 µM; 370,000 tested, 0.64% active;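 active = inhibition above the screen-wide mean plus 3 SD, cut at about 13% in these data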;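 also: signal is the Cy5 over europium emission ratio at 671 and 618 nm; 0% = plate median of compound wells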
# MBD2 inh: inhibitors of MBD2 binding to methylated DNA, primary screen, biochemical, TR-FRET, DNA-binding domain, human; 370,000 tested, 0.31% active; inhibition, % at 4.4 µM; MBD2 binding to methylated oligonucleotide; Methyl-CpG-binding domain protein 2 (Homo sapiens), Q9UBB5; in the data active = inhibition above about 13%
# Target sequence (Q9UBB5 whole entry, looked up, the tested form may be a part): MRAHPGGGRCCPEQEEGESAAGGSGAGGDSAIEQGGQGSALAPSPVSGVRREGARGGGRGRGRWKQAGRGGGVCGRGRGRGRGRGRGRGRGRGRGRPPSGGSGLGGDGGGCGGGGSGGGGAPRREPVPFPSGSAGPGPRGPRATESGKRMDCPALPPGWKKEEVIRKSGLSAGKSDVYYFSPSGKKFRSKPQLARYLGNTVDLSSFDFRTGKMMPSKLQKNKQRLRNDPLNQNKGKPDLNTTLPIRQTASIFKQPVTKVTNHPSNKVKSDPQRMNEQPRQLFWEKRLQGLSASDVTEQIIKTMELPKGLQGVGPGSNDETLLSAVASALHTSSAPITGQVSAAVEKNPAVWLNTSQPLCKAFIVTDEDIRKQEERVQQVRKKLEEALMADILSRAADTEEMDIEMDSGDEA
# UHRF1 DNA bind: UHRF1 methylated DNA binding inhibitors, counter-screen for MBD2 inhibitor project, biochemical, TR-FRET, human UHRF1; shares compounds with MBD2 inh; UHRF1 binding to methylated oligonucleotide; inhibition, % at 4.4 µM; 1,000 tested, 25% active; AID 720530, 2013;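 also: UHRF1 SRA domain binding a labeled hemimethylated CpG hairpin DNA; 0% = vehicle only and 100% = reference inhibitor with vehicle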
# MBD2 confirm: inhibitors of MBD2 binding to methylated DNA, confirmation, biochemical, TR-FRET, DNA-binding domain, human. AID 720531, 2013. shares compounds with MBD2 inh. TR-FRET MBD2-DBD binding to methylated oligonucleotide. inhibition, % at 4.4 µM. 1,000 tested, 26% active; in the data active = inhibition above about 14%
# * hit, by the source's call; nt = no result shown. A selection: hits, their analogues and other compounds. The true share with any hit is near 1.6%. Rule as the data show it, unless noted: active = inhibition above about 21%; inactive = the rest.
SMILES,UHRF1 MBD2 ctr,TDP2 absorb,LEDGF integ inh,MBD2 inh,UHRF1 DNA bind,MBD2 confirm
O=C1C=C(c2ccoc2)N2CCC[C@H]2C1,-4.9,1.6,-3.6,35.9*,8.6,1.3
COc1ccc(-c2nnn(CCC(=O)O)n2)cc1,-1.2,4.3,1.3,36.0*,7.1,4.2
O=C(Nc1ccc(F)cc1)Nc1c(-c2ccc(F)cc2)nc2ncccn12,3.1,-11.5,-4.5,3.4,nt,nt
C=CC(=O)NC1CCCCN(CC)C1=O (configuration not stated),3.8,-5.6,1.8,7.5,nt,nt
Cc1cccc(NC(=O)CNC(=O)c2cccc(-n3cccc3)c2)c1C,69.2*,-11.0,5.4,31.2*,62.0*,43.8*
S=c1[nH]nc(-c2cc(-c3ccccc3)n[nH]2)n1/N=C/C=C/c1ccco1,-1.6,-3.4,2.9,-4.5,nt,nt
Cc1ccccc1NC(=O)c1c(C)cc(=O)oc1C,3.7,-13.0,-1.3,4.9,nt,nt
COc1ccc(OC)c(CC(NC(C)=O)C(=O)NC2CCN(c3c(Cc4ccccc4)c(C)nc4ncnn34)CC2)c1 (configuration not stated),18.9,-5.7,-0.3,5.0,nt,nt
CC(C)(C)OC(=O)N1CCC(c2ccc[nH]2)(c2c[nH]c3ccccc23)CC1,0.4,6.0,5.0,-3.5,nt,nt
O=C(CCc1nc2ccccc2c(=O)[nH]1)Nc1ccc(N2CCCCC2)cc1,-3.7,1.5,-2.2,-0.6,nt,nt
CCOC(=O)C1=C(O)/C(=C\c2cccs2)N=C1C,5.2,-8.0,4.2,0.0,nt,nt
C#CCOCCOCCOCCNc1nc(N2CCN(C(=O)[C@H]([C@@H](C)CC)n3cc(CCCCN)nn3)CC2)nc(N2CCN(C(=O)[C@H](CCCCN)n3cc(CCCC)nn3)CC2)n1,12.9,0.9,3.3,4.4,nt,nt
CCCCN1CCN(C(=O)C2CCN(S(=O)(=O)c3ccc4[nH]c(=O)oc4c3)CC2)CC1,-1.0,5.6,2.0,2.0,nt,nt
O=C(O)CSc1ncn[nH]1,15.3,5.2,3.2,13.5*,7.0,0.6
CN(C)CCN1CCN(C2CN(Cc3cn(Cc4ccccc4)nn3)S(=O)(=O)C2)CC1 (configuration not stated),20.4,4.8,-2.5,14.8*,6.1,7.9
COc1ccc(C(=O)COC(=O)CCC(=O)c2cccs2)cc1,-0.5,-8.4,2.9,-0.8,nt,nt
COc1ccc(NC(=O)CN(C)C(=O)c2cccc(-n3cccc3)c2)cc1,58.5*,19.7,5.3,32.7*,43.1*,37.8*
CCOC(=O)C1=C(COC(=O)c2cccnc2Cl)NC(=O)NC1C (configuration not stated),-2.0,0.2,5.7,19.1*,1.5,3.5
CCc1c(C)nc(SCC(=O)Nc2c(C)n(C)n(-c3ccccc3)c2=O)[nH]c1=O,0.9,1.6,1.6,19.8*,6.5,1.4
COc1cc2c(cc1OC)[C@@]1(c3ccccc3)CCCC[C@H]1[C@@H]2NC(=O)C(F)(F)F,3.2,-6.1,0.3,6.8,nt,nt
CC(C)(C)N(Cc1cn(Cc2ccccc2)nn1)S(=O)(=O)c1ccc(N2CCCC2)cc1Br,2.9,-4.5,1.8,-2.7,nt,nt
C#CCOCCOCCOCCNc1nc(N2CCN(C(=O)[C@H]([C@@H](C)CC)n3cc(CCC(=O)O)nn3)CC2)nc(N2CCN(C(=O)[C@H](CCCCN)n3cc(CCCC)nn3)CC2)n1,9.7,1.5,2.1,24.6*,8.9,6.6
COc1ccc(CN2c3cc(S(=O)(=O)N4CCOCC4)ccc3N3CCCC32)cc1 (configuration not stated),0.1,7.2,-1.3,2.9,nt,nt
COc1ccc(C(=O)OCC(=O)c2c[nH]c3ccccc23)cc1OC,21.8*,2.7,0.1,14.0*,5.4,1.6
O=C1CC(c2ccco2)CC(O)=C1C=Nc1ccc(Br)cc1 (configuration not stated),-1.1,13.4,7.3,-4.8,nt,nt
SMILES,UHRF1 MBD2 ctr,TDP2 absorb,LEDGF integ inh,MBD2 inh,UHRF1 DNA bind,MBD2 confirm
CCOC(=O)c1c[nH]c(=S)n(-c2ccccc2)c1=O,-0.6,7.2,-0.1,37.1*,1.2,2.9
Cc1ccc(OCC(=O)NNC(=O)C2CCCO2)c(C)c1 (configuration not stated),2.5,5.4,-0.6,18.4*,8.2,1.4
O=C(Nc1ccccc1Cl)C1C2CCC3C(CCC21)C3(Cl)Cl (configuration not stated),-0.8,5.9,-2.5,-3.6,nt,nt
COC(=O)CSc1nnc(-c2cc(-c3ccccc3)n[nH]2)n1N,-0.2,-9.4,2.5,-1.2,nt,nt
COc1cc2cc(C(=O)N(C)C3CCS(=O)(=O)C3)[nH]c2cc1OC (configuration not stated),1.6,4.2,2.5,15.4*,6.3,1.1
CCCCC(=O)N1CCN(C(=O)c2ccc3c(c2)nc(C)n3C2CCCC2)CC1,3.4,-7.2,6.4,0.7,nt,nt
COc1ccc(OC)c2nc3c(C(=O)NCCN(C)C)cccc3nc12,56.5*,6.1,2.5,52.9*,70.6*,63.0*
O=S(=O)(c1ccccc1)N1CCN(Cc2cccc(Br)c2)CC1,-1.2,15.9,4.8,-3.1,nt,nt
CN(CCc1ccccn1)C(=O)c1ccc(Sc2ccccc2Cl)c([N+](=O)[O-])c1,2.3,3.8,0.8,4.8,nt,nt
CCCCSCc1[nH]c(=O)[nH]c1C(=O)CCCCC(=O)OCC,1.4,6.2,9.9,0.3,nt,nt
CS(=O)(=O)Cc1cc(N2CCCC2)nc(-c2ccccc2)n1,-1.4,-2.2,-0.3,20.5*,6.3,3.2
O=C(CCc1ccccc1)N1CCN(C(=O)CCc2ccccc2)CC1,-0.7,-8.4,-3.2,-1.7,nt,nt
COC(=O)Cc1nnn2c1[C@H](C)[C@H](c1cccc(OC)c1OC)OCC2,26.3*,0.4,10.6,16.0*,6.2,2.8

# Bioassay records as filed in PubChem BioAssay.
